Source: ChEMBL document CHEMBL1125626, “Synthesis and structure-activity relationship of new cephalosporins with amino heterocycles at C-7. Dependence of the antibacterial spectrum and beta-lactamase stability on the pKa of the C-7 heterocycle” (1991)
Converted amounts (≈) assume the structure as drawn.

Key:
Serratia marcescens = assay: Minimum inhibitory concentration against Serratia marcescens A16 (inoculum, 10e5 cfu per spot); format: functional
How it was run: (§1)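 MIC in µg/mL, determined in Jewell and Permain growth medium with spot inoculation at 10^5 cfu per spot.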

Staphylococcus aureus [1] = assay: Minimum inhibitory concentration against Staphylococcus aureus A6 (inoculum, 10e5 cfu per spot); format: functional; how it was run: as §1
Proteus mirabilis = assay: Minimum inhibitory concentration against Proteus mirabilis A18 (inoculum, 10e5 cfu per spot); format: functional; how it was run: as §1
Escherichia coli [2] = assay: Minimum inhibitory concentration against Escherichia coli DC2 (inoculum, 10e4 cfu per spot); format: functional
How it was run: (§2)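 MIC in µg/mL, determined in Jewell and Permain growth medium with spot inoculation at 10^4 cfu per spot. P99 is described as a constitutive type I lactamase producer.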

Streptococcus pyogenes = assay: Minimum inhibitory concentration against Streptococcus pyogenes (inoculum, 10e5 cfu per spot) A1; format: functional; how it was run: as §1
Klebsiella pneumoniae = assay: Minimum inhibitory concentration against Klebsiella pneumoniae A24 (inoculum, 10e5 cfu per spot); format: functional; how it was run: as §1
Pseudomonas aeruginosa = assay: Minimum inhibitory concentration against Pseudomonas aeruginosa A21 (inoculum, 10e5 cfu per spot); format: functional; how it was run: as §1
Enterobacter cloacae [3] = assay: Minimum inhibitory concentration against Enterobacter cloacae P99 (inoculum, 10e4 cfu per spot); format: functional; how it was run: as §2
Proteus vulgaris = assay: Minimum inhibitory concentration against Proteus vulgaris Pv9 (inoculum, 10e5 cfu per spot)
Enterobacter cloacae [4] = assay: Minimum inhibitory concentration against Enterobacter cloacae A13 (inoculum, 10e5 cfu per spot); format: functional; how it was run: as §1
Escherichia coli [5] = assay: Minimum inhibitory concentration against Escherichia coli A8 (inoculum, 10e5 cfu per spot); format: functional; how it was run: as §1
Escherichia coli [6] = assay: Minimum inhibitory concentration against Escherichia coli DCO (inoculum, 10e4 cfu per spot); format: functional; how it was run: as §2
Enterobacter cloacae [7] = assay: Minimum inhibitory concentration against Enterobacter cloacae P99 (inoculum, 10e4 cfu per spot)(type I lactamase producer); format: functional; how it was run: as §2
Klebsiella aerogenes [8] = assay: Minimum inhibitory concentration against Klebsiella aerogenes X5L (inoculum, 10e4 cfu per spot); format: functional; how it was run: as §2
Escherichia coli [9] = assay: Minimum inhibitory concentration against Escherichia coli TEM X3 (inoculum, 10e4 cfu per spot)(TEM I type lactamase producer)
Escherichia coli [10] = assay: Minimum inhibitory concentration against Escherichia coli X4 (inoculum, 10e4 cfu per spot)
Klebsiella aerogenes [11] = assay: Minimum inhibitory concentration against Klebsiella aerogenes X6 (inoculum, 10e4 cfu per spot); format: functional; how it was run: as §2
Staphylococcus aureus [12] = assay: Minimum inhibitory concentration against Staphylococcus aureus A4 (inoculum, 10e5 cfu per spot); format: functional; how it was run: as §1

Structure (SMILES)	MIC (Serratia marcescens) [µg/mL]	MIC (Staphylococcus aureus [1]) [µg/mL]	MIC (Proteus mirabilis) [µg/mL]	MIC (Escherichia coli [2]) [µg/mL]	MIC (Streptococcus pyogenes) [µg/mL]	MIC (Klebsiella pneumoniae) [µg/mL]	MIC (Pseudomonas aeruginosa) [µg/mL]	MIC (Enterobacter cloacae [3]) [µg/mL]	MIC (Proteus vulgaris) [µg/mL]	MIC (Enterobacter cloacae [4]) [µg/mL]	MIC (Escherichia coli [5]) [µg/mL]	MIC (Escherichia coli [6]) [µg/mL]	MIC (Enterobacter cloacae [7]) [µg/mL]	MIC (Klebsiella aerogenes [8]) [µg/mL]	MIC (Escherichia coli [9]) [µg/mL]	MIC (Escherichia coli [10]) [µg/mL]	MIC (Klebsiella aerogenes [11]) [µg/mL]	MIC (Staphylococcus aureus [12]) [µg/mL]
Cn1nnnc1SCC1=C(C(=O)OC(c2ccccc2)c2ccccc2)N2C(=O)[C@@H](Nc3nc4ccccc4[nH]3)C2SC1 (stereo partly drawn)	64 (≈ 105 µM)	4 (≈ 6.55 µM)	0.25 (≈ 0.409 µM)	0.016 (≈ 0.0262 µM)	0.5 (≈ 0.819 µM)	0.5 (≈ 0.819 µM)	> 128	0.5 (≈ 0.819 µM)	8 (≈ 13.1 µM)	> 128	0.5 (≈ 0.819 µM)	0.5 (≈ 0.819 µM)	64 (≈ 105 µM)	128 (≈ 210 µM)	4 (≈ 6.55 µM)	0.5 (≈ 0.819 µM)	2 (≈ 3.27 µM)	128 (≈ 210 µM)
CC(=O)OCC1=C(C(=O)OC(c2ccccc2)c2ccccc2)N2C(=O)[C@@H](NC3=NCCN3)C2SC1 (stereo partly drawn)	256 (≈ 505 µM)	> 256	256 (≈ 505 µM)	2 (≈ 3.95 µM)	32 (≈ 63.2 µM)	64 (≈ 126 µM)	> 256	32 (≈ 63.2 µM)	> 256	64 (≈ 126 µM)	32 (≈ 63.2 µM)	32 (≈ 63.2 µM)	64 (≈ 126 µM)	64 (≈ 126 µM)	32 (≈ 63.2 µM)	32 (≈ 63.2 µM)	64 (≈ 126 µM)	> 256
Cc1nnc(SCC2=C(C(=O)OC(C)(C)C)N3C(=O)[C@@H](NC4=NCCN4)C3SC2)s1 (stereo partly drawn)	64 (≈ 137 µM)	> 256	> 256	1 (≈ 2.13 µM)	16 (≈ 34.1 µM)	4 (≈ 8.54 µM)	> 256	8 (≈ 17.1 µM)	64 (≈ 137 µM)	64 (≈ 137 µM)	4 (≈ 8.54 µM)	8 (≈ 17.1 µM)	16 (≈ 34.1 µM)	16 (≈ 34.1 µM)	8 (≈ 17.1 µM)	4 (≈ 8.54 µM)	8 (≈ 17.1 µM)	> 256
CC(=O)OCC1=C(C(=O)OC(c2ccccc2)c2ccccc2)N2C(=O)[C@@H](Nc3nc4cc(CC#N)ccc4[nH]3)C2SC1 (stereo partly drawn)	64 (≈ 108 µM)	1 (≈ 1.68 µM)	64 (≈ 108 µM)	< 0.03	0.5 (≈ 0.842 µM)	0.5 (≈ 0.842 µM)	> 256	1 (≈ 1.68 µM)	> 256	> 256	0.5 (≈ 0.842 µM)	0.5 (≈ 0.842 µM)	256 (≈ 431 µM)	128 (≈ 216 µM)	4 (≈ 6.74 µM)	0.25 (≈ 0.421 µM)	0.5 (≈ 0.842 µM)	256 (≈ 431 µM)
CC1=C(C(=O)OC(c2ccccc2)c2ccccc2)N2C(=O)[C@@H](NC3=NC(C)C(C)N3)C2SC1 (stereo partly drawn)	> 256	> 256	> 256	4 (≈ 8.39 µM)	> 256	16 (≈ 33.6 µM)	> 256	4 (≈ 8.39 µM)	> 256	32 (≈ 67.1 µM)	32 (≈ 67.1 µM)	4 (≈ 8.39 µM)	4 (≈ 8.39 µM)	32 (≈ 67.1 µM)	4 (≈ 8.39 µM)	4 (≈ 8.39 µM)	16 (≈ 33.6 µM)	> 256
CC(=O)OCC1=C(C(=O)OC(C)(C)C)N2C(=O)[C@@H](Nc3nc4cc[nH]cc-4n3)C2SC1 (stereo partly drawn)	> 256	256 (≈ 575 µM)	16 (≈ 35.9 µM)	0.5 (≈ 1.12 µM)	8 (≈ 18 µM)	32 (≈ 71.8 µM)	> 256	2 (≈ 4.49 µM)	> 256	32 (≈ 71.8 µM)	8 (≈ 18 µM)	4 (≈ 8.98 µM)	> 256	> 256	32 (≈ 71.8 µM)	2 (≈ 4.49 µM)	8 (≈ 18 µM)	256 (≈ 575 µM)
CC1=C(C(=O)OC(c2ccccc2)c2ccccc2)N2C(=O)[C@@H](NC3=NC(c4ccc(O)c(O)c4)CN3)C2SC1 (stereo partly drawn)	> 256	> 256	> 256	2 (≈ 3.59 µM)	> 256	> 256	> 256	2 (≈ 3.59 µM)	> 256	> 256	4 (≈ 7.19 µM)	4 (≈ 7.19 µM)	4 (≈ 7.19 µM)	8 (≈ 14.4 µM)	2 (≈ 3.59 µM)	2 (≈ 3.59 µM)	4 (≈ 7.19 µM)	> 256
CC(=O)OCC1=C(C(=O)OC(C)(C)C)N2C(=O)[C@@H](Nc3nc4cc(N)ccc4[nH]3)C2SC1 (stereo partly drawn)	256 (≈ 557 µM)	2 (≈ 4.35 µM)	32 (≈ 69.6 µM)	0.03 (≈ 0.0653 µM)	1 (≈ 2.18 µM)	0.5 (≈ 1.09 µM)	> 256	0.06 (≈ 0.131 µM)	128 (≈ 279 µM)	256 (≈ 557 µM)	0.25 (≈ 0.544 µM)	0.06 (≈ 0.131 µM)	32 (≈ 69.6 µM)	8 (≈ 17.4 µM)	1 (≈ 2.18 µM)	0.06 (≈ 0.131 µM)	0.12 (≈ 0.261 µM)	32 (≈ 69.6 µM)
CC(=O)OCC1=C(C(=O)OC(c2ccccc2)c2ccccc2)N2C(=O)[C@@H](Nc3nc4cc(F)ccc4[nH]3)C2SC1 (stereo partly drawn)	256 (≈ 447 µM)	2 (≈ 3.49 µM)	16 (≈ 27.9 µM)	0.12 (≈ 0.21 µM)	2 (≈ 3.49 µM)	64 (≈ 112 µM)	> 256	4 (≈ 6.99 µM)	> 256	> 256	4 (≈ 6.99 µM)	1 (≈ 1.75 µM)	256 (≈ 447 µM)	256 (≈ 447 µM)	4 (≈ 6.99 µM)	1 (≈ 1.75 µM)	4 (≈ 6.99 µM)	16 (≈ 27.9 µM)
CC(=O)OCC1=C(C(=O)OC(c2ccccc2)c2ccccc2)N2C(=O)[C@@H](Nc3nc4cc(CO)ccc4[nH]3)C2SC1 (stereo partly drawn)	> 256	8 (≈ 13.7 µM)	8 (≈ 13.7 µM)	0.06 (≈ 0.103 µM)	1 (≈ 1.71 µM)	1 (≈ 1.71 µM)	> 256	0.5 (≈ 0.855 µM)	128 (≈ 219 µM)	> 256	0.5 (≈ 0.855 µM)	0.5 (≈ 0.855 µM)	> 256	128 (≈ 219 µM)	4 (≈ 6.84 µM)	0.5 (≈ 0.855 µM)	1 (≈ 1.71 µM)	64 (≈ 109 µM)
Cc1nnc(SCC2=C(C(=O)OC(c3ccccc3)c3ccccc3)N3C(=O)[C@@H](Nc4nc5ccccc5[nH]4)C3SC2)s1 (stereo partly drawn)	≥ 128	1 (≈ 1.6 µM)	4 (≈ 6.38 µM)	< 0.03	0.5 (≈ 0.798 µM)	1 (≈ 1.6 µM)	≥ 128	1 (≈ 1.6 µM)	≥ 128	≥ 128	1 (≈ 1.6 µM)	0.5 (≈ 0.798 µM)	≥ 128	≥ 128	4 (≈ 6.38 µM)	0.5 (≈ 0.798 µM)	2 (≈ 3.19 µM)	8 (≈ 12.8 µM)
CC(=O)OCC1=C(C(=O)OC(c2ccccc2)c2ccccc2)N2C(=O)[C@@H](Nc3nc4c(O)cccc4[nH]3)C2SC1 (stereo partly drawn)	256 (≈ 449 µM)	2 (≈ 3.5 µM)	16 (≈ 28 µM)	0.12 (≈ 0.21 µM)	2 (≈ 3.5 µM)	8 (≈ 14 µM)	> 256	1 (≈ 1.75 µM)	128 (≈ 224 µM)	> 256	1 (≈ 1.75 µM)	0.5 (≈ 0.876 µM)	> 256	256 (≈ 449 µM)	32 (≈ 56.1 µM)	0.5 (≈ 0.876 µM)	1 (≈ 1.75 µM)	32 (≈ 56.1 µM)
CC(=O)OCC1=C(C(=O)OC(c2ccccc2)c2ccccc2)N2C(=O)[C@@H](Nc3nc4cc(CN)ccc4[nH]3)C2SC1 (stereo partly drawn)	> 256	4 (≈ 6.85 µM)	32 (≈ 54.8 µM)	0.06 (≈ 0.103 µM)	0.5 (≈ 0.857 µM)	1 (≈ 1.71 µM)	> 256	0.12 (≈ 0.206 µM)	64 (≈ 110 µM)	256 (≈ 439 µM)	0.12 (≈ 0.206 µM)	0.12 (≈ 0.206 µM)	64 (≈ 110 µM)	32 (≈ 54.8 µM)	2 (≈ 3.43 µM)	0.12 (≈ 0.206 µM)	0.25 (≈ 0.428 µM)	32 (≈ 54.8 µM)
CC(=O)OCC1=C(C(=O)OC(c2ccccc2)c2ccccc2)N2C(=O)[C@@H](Nc3nc4cc(C(F)(F)F)ccc4[nH]3)C2SC1 (stereo partly drawn)	> 256	2 (≈ 3.21 µM)	128 (≈ 206 µM)	0.12 (≈ 0.193 µM)	1 (≈ 1.61 µM)	32 (≈ 51.4 µM)	> 256	32 (≈ 51.4 µM)	> 256	> 256	32 (≈ 51.4 µM)	32 (≈ 51.4 µM)	> 256	> 256	32 (≈ 51.4 µM)	32 (≈ 51.4 µM)	64 (≈ 103 µM)	128 (≈ 206 µM)
Cn1nnnc1SCC1=C(C(=O)OC(c2ccccc2)c2ccccc2)N2C(=O)[C@@H](Nc3nc4cc(O)ccc4[nH]3)C2SC1 (stereo partly drawn)	64 (≈ 102 µM)	2 (≈ 3.19 µM)	0.5 (≈ 0.798 µM)	< 0.03	0.5 (≈ 0.798 µM)	4 (≈ 6.38 µM)	> 256	0.25 (≈ 0.399 µM)	16 (≈ 25.5 µM)	> 256	0.25 (≈ 0.399 µM)	0.12 (≈ 0.191 µM)	32 (≈ 51.1 µM)	64 (≈ 102 µM)	1 (≈ 1.6 µM)	0.12 (≈ 0.191 µM)	0.25 (≈ 0.399 µM)	16 (≈ 25.5 µM)
CC1=C(C(=O)OC(c2ccccc2)c2ccccc2)N2C(=O)[C@@H](NC3=NCCN3)C2SC1 (stereo partly drawn)	> 256	> 256	256 (≈ 571 µM)	2 (≈ 4.46 µM)	128 (≈ 285 µM)	4 (≈ 8.92 µM)	> 256	2 (≈ 4.46 µM)	> 256	4 (≈ 8.92 µM)	2 (≈ 4.46 µM)	4 (≈ 8.92 µM)	4 (≈ 8.92 µM)	4 (≈ 8.92 µM)	2 (≈ 4.46 µM)	2 (≈ 4.46 µM)	4 (≈ 8.92 µM)	> 256
